Screens (PubChem BioAssay)
NPY2 pot ag – potentiators or agonists of human neuropeptide Y receptor Y2 | cells expressing NPY-Y2, potentiator/agonist read-out | AID 1359 | 0.45% of 220,000 active | activation, % at 3.6 µM | P49146; in the data active = activation above about 27%;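 also: cells stimulated with NPY near EC25 plus isoproterenol at EC100; 0% = vehicle plus submaximal agonist and 100% = vehicle plus saturating agonist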
EP2 modulator – EP2 receptor (human) modulation; P43116; 0.83% of 260,000 active; induction, % at 25 µM; EP2-expressing cells, cAMP HTRF FRET, PGE2 co-stimulation;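 active = compounds whose cAMP rise, as percent of the full-agonist control response, exceeds 60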;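 also: rat C6 glioma line stably carrying human EP2 under a CMV promoter; the protocol text gives 20 µM as final concentration; 100% = response of wells given 1 µM PGE2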
Target sequence (P43116 whole entry, looked up): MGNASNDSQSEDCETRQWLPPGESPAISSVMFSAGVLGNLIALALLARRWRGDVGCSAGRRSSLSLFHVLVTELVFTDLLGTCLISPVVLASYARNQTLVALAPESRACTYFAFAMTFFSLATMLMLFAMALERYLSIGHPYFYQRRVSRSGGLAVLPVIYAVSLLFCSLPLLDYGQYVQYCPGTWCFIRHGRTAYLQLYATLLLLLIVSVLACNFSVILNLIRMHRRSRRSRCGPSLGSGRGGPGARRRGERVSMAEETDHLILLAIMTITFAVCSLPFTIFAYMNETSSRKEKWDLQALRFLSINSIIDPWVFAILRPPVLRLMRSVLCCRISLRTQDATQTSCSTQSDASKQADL
NPY1 pot ag – potentiators or agonists of human neuropeptide Y receptor Y1; activation, % at 3.6 µM; 0.37% of 220,000 active; NPY-Y1 expressing cells, potentiator/agonist activation; in the data active = activation above about 33%, passing the limit was not always enough;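 also: cells stimulated with NPY at EC10 then isoproterenol at EC100; 0% = low agonist plus stimulus and 100% = saturating agonist plus stimulus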
NPY-Y2 antag – NPY-Y2 (human) receptor antagonism | NPY-Y2 expressing cells, antagonist mode | 0.99% of 140,000 active | P49146 | inhibition, % at 2.7 µM | AID 793; in the data active = inhibition above about 17%;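 also: 0% = vehicle with agonist challenge and 100% = reference antagonist with challenge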
NPY Y1 blocker – NPY-Y1 (human) receptor antagonism; P25929; HEK293-CNG Y1 cells, membrane potential fluorescence; NPY at EC95, then isoproterenol; inhibition, % at 3.6 µM; 1% of 200,000 active;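 active = inhibition above the campaign mean inhibition of all tested compounds plus 3 SD, cut at about 20% in these data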;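 also: 0% = DMSO wells given NPY plus isoproterenol and 100% = isoproterenol alone without NPY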
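Assay system: HEK293 cells with Y1 receptor plus CNG channel | Probe or stimulus: NPY (25 nM), isoproterenol (1 µM), Ro 20-1724 (25 µM) | Timing: Compound incubation 1 h at room temperature, readout 45 min post-stimulation | Measured by: Membrane-potential fluorescent dye readout | Benchmarks: High control isoproterenol alone, low control NPY with isoproterenol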
EP2 antag – blocks the human prostaglandin E2 receptor EP2. AID 1422. C6 glioma cells expressing human EP2, cAMP TR-FRET; cells stimulated with saturating PGE2. inhibition, % at 25 µM. 0.52% of 260,000 active;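 active = percent inhibition above 40 after rounding to a whole number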;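 also: rat C6 glioma host cells with rolipram phosphodiesterase inhibitor present; the protocol text gives 20 µM as final concentration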
EP2 confirm – EP2 receptor cAMP induction, counter-screens negative. shares compounds with EP2 modulator. C6 glioma EP2 cells, cAMP HTRF induction; plus low (about EC15) PGE2 agonist. calls only at 20 µM (by protocol). 47% of 1,300 active. AID 1080;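 active = cAMP induction above 50% in the main assay while under 30% in all four parallel counter assays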;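 also: rat C6 glioma cells stably expressing human EP2 receptor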
Numbers without * were called inactive; i = inactive; · = no result shown; + = active, no number. Compounds with a hit are over-represented: about 2.8% of the library has one in this group of screens.

SMILES	NPY2 pot ag	EP2 modulator	NPY1 pot ag	NPY-Y2 antag	NPY Y1 blocker	EP2 antag	EP2 confirm
CC(C)C(=O)c1cn(CC(=O)Nc2ccccc2C(F)(F)F)c2ccccc12	·	-40	·	·	·	6	·
COc1ccc(OC)c(C(=O)c2coc3ccc(OCC(=O)O)cc23)c1	-5	65*	-44	-3	1	14	i
Cc1ccccc1-n1c(=O)[nH]c(=O)c2c(N)c(C(=O)c3ccc(Cl)cc3)sc21	7	66*	3	5	-1	3	i
O=C(c1ccccc1)c1coc2ccc(O)c(CN3CCOCC3)c12	-10	-8	-30	6	2	9	·
COc1ccc(-c2nnc(NC(=O)c3cc(OC)c(OC)c(OC)c3)s2)cc1	·	-3	·	·	·	14	·
CC(C)(C)OC(=O)N1CCC[C@@H]1C(=O)c1cccs1	·	2	·	·	·	·	·
CCC(c1nnnn1CCc1ccccc1)N(Cc1ccco1)Cc1cc2cc(C)c(C)cc2[nH]c1=O (centres undefined)	·	44	·	·	·	19	·
OCCC1CN(Cc2ccccn2)CCN1C1CCCC1 (centres undefined)	-17	18	14	·	-3	4	·
Cc1ccc(N=N/C(=C\O)C(=O)c2ccc(Cl)cc2)cc1	18	89*	12	·	2	6	+
CCCn1c(=O)[nH]c(=O)c2c1nc(-c1ccccc1OC(F)F)n2CCOC	-10	84*	9	1	-2	2	i
CN1C(=O)/C(=C/c2ccccc2OCc2cccc(F)c2)N(C)C1=S	-10	70*	-23	8	15	11	+
CCOP(=O)(OCC)c1nc(-c2cccc3ccccc23)oc1N1CCCCC1	7	69*	11	·	2	7	+
S=C(NCCc1ccccc1)N/N=C/c1ccc(Cl)cc1	-35	-51	-44	·	·	7	·
COc1ccc(CNC(=O)C2CC(c3cccc(OC)c3)=NO2)cc1 (centres undefined)	-32	-23	-28	12	12	7	·
Cc1nc2ccccc2nc1SCC(=O)N1CCC(C)CC1	-26	65*	-2	12	4	16	i
CCc1c(C)nc2ccc(Br)cc2c1SCCC#N	-22	65*	-44	12	13	12	i
CCC1C/C(=C/c2ccco2)C(=O)/C(=C/c2ccco2)C1 (centres undefined)	5	68*	12	3	0	8	i
COc1ccc(-c2nnc3ccc(SCC(=O)Nc4nc5ccccc5s4)nn23)cc1OC	-7	66*	-66	2	-2	17	i
CCc1nn(CC(=O)NCCCN(C)C)c(=O)c2cc3ccsc3n12	·	5	·	·	·	·	·
COc1ccc(C(=O)Nc2cccc(C)c2)cc1S(=O)(=O)N1CCOCC1	6	-21	0	6	2	7	·
CCCn1c(-c2cccs2)nc2c1c(=O)[nH]c(=O)n2Cc1ccccc1	-3	72*	-22	·	1	0	+
Cc1cc(C)c2c(c1)/C(=N/Nc1ccc(S(N)(=O)=O)cc1[N+](=O)[O-])CCC2	-4	7	13	·	0	10	·
Cc1cccc(N(CC(=O)Nc2ccc3c(c2)OCCO3)S(C)(=O)=O)c1C	·	-13	·	·	·	14	·
COc1cc(C2Oc3cc(C4Oc5cc(O)cc(O)c5C(=O)C4O)ccc3OC2CO)ccc1O (centres undefined)	-5	80*	-2	0	2	10	i
Cc1cc(=O)c2c(O)c(O)ccc2o1	-3	1	5	1	1	10	·
Cc1ccc(S(=O)(=O)NCC(=O)OCN2C(=O)c3ccccc3C2=O)cc1	-13	67*	7	1	3	8	i
O=C(Cc1c(F)cccc1Cl)Nc1ccccc1N1CCCCC1	7	75*	2	·	5	5	+
CCCCc1nc2sc3c(SCC(=O)NCc4ccco4)ncnc3c2c2c1CCC2	2	68*	-4	1	-2	10	i
